DNMT1 block – inhibitors of human DNMT1; P26358; DNMT1 molecular beacon, Hinp1I cleavage, fluorescence; inhibition (reported as % activation of signal), % at 10 µM; hit rate 0.83% among 360,000; AID 588458; in the data active = inhibition above about 50%
Scp-1 inhibitor – inhibitors of human Scp-1 phosphatase; AID 493091; inhibition, % at 20 µM; Recombinant Scp1, phosphopeptide, malachite green phosphate absorbance; Q9GZU7; hit rate 0.88% among 340,000;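 active = inhibition above about 50% at 20 µM, limit read from the data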;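 note: plate controls were DMSO wells with enzyme for no effect and wells lacking enzyme for full effect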
Target sequence (Q9GZU7 76-261 limits assumed): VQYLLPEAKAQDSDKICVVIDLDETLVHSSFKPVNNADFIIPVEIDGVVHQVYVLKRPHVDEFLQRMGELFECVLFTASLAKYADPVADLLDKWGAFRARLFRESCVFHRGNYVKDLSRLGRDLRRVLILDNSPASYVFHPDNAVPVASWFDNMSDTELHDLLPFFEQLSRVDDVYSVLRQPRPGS
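Test system: SCP-1 phosphatase catalytic domain, residues 76-261 | Compound dosing: One concentration, 20 µM, with 1.0% DMSO | Schedule: 45 min room-temperature reaction, 5 min colour, 30 min stabiliser | Detection: Absorbance at 630 nm | Read-out basis: % inhibition of SCP-1 phosphate liberation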
LMPTP inh – LMPTP (human) inhibition | recombinant LMPTP-A, OMFP fluorogenic substrate, fluorescence intensity | inhibition, % at 20 µM | hit rate 0.22% among 360,000 | AID 651560;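 active = compounds that cut the enzyme signal by at least half of the control window in the single-dose screen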;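 note: plate controls were DMSO wells with enzyme plus substrate for no effect and substrate without enzyme for full effect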
Target sequence (P24666 whole entry, looked up): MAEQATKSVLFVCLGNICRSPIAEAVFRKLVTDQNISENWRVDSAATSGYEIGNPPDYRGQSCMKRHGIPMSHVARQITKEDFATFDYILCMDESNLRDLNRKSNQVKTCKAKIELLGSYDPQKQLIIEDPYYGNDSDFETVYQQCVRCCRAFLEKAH
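Material: LMPTP-A; amount: 0.625 nM enzyme; doses: single 20 µM dose; times: reaction 50 min, room temperature, dark; technique: fluorescence intensity of OMFP turnover product; benchmarks: no-enzyme and uninhibited controls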
STEP inh – blocks human striatal-enriched tyrosine phosphatase | P54829 | recombinant STEP, OMFP fluorogenic substrate, fluorescence | hit rate 0.25% among 360,000 | inhibition, % at 20 µM;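 active = inhibition at 20 µM, scaled per plate between control wells, above about 37%, limit read from the data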;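 note: 0% = DMSO with enzyme and substrate and 100% = substrate only without enzyme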
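Assay system: isolated STEP enzyme. Buffer or medium: pH 6.0 Bis-Tris with DTT and Tween 20. Also added: fluorogenic phosphatase substrate OMFP at 25 µM final. Dosing: 20 µM, 1% DMSO. Timing: 20 min reaction, room temperature, in the dark. Measured by: fluorescence intensity, excitation 480 nm, emission 540 nm. Evaluation: normalized % inhibition.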
HKDC1 inhibitor – inhibitors of human hexokinase HKDC1. hit rate 0.16% among 340,000. inhibition, % at 20 µM. recombinant HKDC1, G6PDH/diaphorase resazurin coupled fluorescence. Q2TB90. AID 493160;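 active = inhibition above about 35% when tested at 20 µM, limit read from the data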;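 note: plate controls were DMSO wells with enzyme for no effect and DMSO wells lacking enzyme for full effect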
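Material: recombinant HKDC1 hexokinase; Amount: HKDC1 at 5 µg/mL; Medium: Tris pH 8.0 buffer with MgCl2, Tween-20, BSA, BME; Schedule: 90 min reaction incubation at room temperature, dark; Technique: coupled resazurin fluorescence, excitation 525 nm, emission 613 nm.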
SUMO1-SIM PPI – alters human SUMO1 binding to SIM partners; SUMO1 binding to a labelled peptide, TR-FRET, 1 h; inhibition, % at 20 µM; hit rate 0.33% among 360,000; AID 602429; in the data active = inhibition above about 37%
Target sequence (P63165 whole entry, looked up): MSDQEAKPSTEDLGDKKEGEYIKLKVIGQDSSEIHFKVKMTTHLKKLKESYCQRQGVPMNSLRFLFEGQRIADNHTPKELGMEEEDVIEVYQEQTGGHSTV
Scp-1 conf – Scp-1 (human) inhibition, single-dose confirmed. inhibition, % at 20 µM. hit rate 61% among 2,500. AID 540281. recombinant SCP-1 catalytic domain, phosphate release, malachite green absorbance. shares compounds with Scp-1 inhibitor;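 note: plate controls were DMSO with enzyme for no effect and buffer wells lacking enzyme for full effect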
MG interference – interferes with malachite green readout, flagging false Scp-1 hits; shares compounds with Scp-1 inhibitor; Colorimetric interference counterscreen, malachite green absorbance 630 nm; apparent inhibition (interference), % at 20 µM; 2,500 tested, under 10 active; AID 540313;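 note: compounds added after enzyme reaction finished so only phosphate colour detection is probed; plate controls were DMSO wells with completed Scp-1 reaction for no effect and substrate wells lacking enzyme for full effect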
Scp1 DSF – binds human Scp-1, shifting its melting temperature. shares compounds with Scp-1 inhibitor. thermal shift relative to vanadate control, % at 40 µM. hit rate 25% among 1,500. Recombinant SCP1, Sypro Orange thermal shift Tm. AID 540329;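 active = substances whose mean melting-temperature shift, as a percentage of the reference inhibitor's shift, reaches about 5.3%, limit read from the data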;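 note: 0% = Tm of DMSO wells and 100% = Tm with sodium orthovanadate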
The depositor's hits bear a star; x = not tested or not shown; ! = a repeat was not active. The list is not random: actives were taken first. Their share in the collection is about 1.8%.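 Rule for the calls, unless noted: active = inhibition of at least 30% at 20 µM; inactive = the rest.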

SMILES | DNMT1 block | Scp-1 inhibitor | LMPTP inh | STEP inh | HKDC1 inhibitor | SUMO1-SIM PPI | Scp-1 conf | MG interference | Scp1 DSF
NC(Cc1ccc(F)cc1)c1csc(Nc2ccc(C(F)(F)F)cn2)n1 (centres undefined) | -10.9 | x | 0.9 | 3.5 | x | -52.7 | x | x | x
CC[N+](C)(CC)CC(=O)OCC1C(C)C=C(C)CC1C (centres undefined) | -1.4 | 55.5* | 0.4 | -0.5 | -4.5 | -6.4 | -2.7 | -13.1 | x
O=C(NCCN1CCC(n2c(=O)[nH]c3ccccc32)CC1)c1cccnc1Cl | x | x | 3.6 | x | x | 0.2 | x | x | x
COc1ccc(N2CC(C(=O)Nc3nc4ccccc4s3)CC2=O)cc1 (centres undefined) | 0.2 | -4.3 | -0.9 | 0.9 | -7.5 | 2.6 | -3.0 | -4.3 | x
C[C@@H](NC(=O)c1ncn2c1c(=O)[nH]c1cccnc12)c1ccccc1 | 5.1 | x | 2.0 | 0.5 | x | 14.7 | x | x | x
CC(/C=C/c1ccccc1F)=N\NC(=O)c1ccc(Cl)cc1 | 1.2 | 52.3* | -0.1 | -1.5 | -7.8 | 0.3 | -14.2 | -14.0 | x
Cc1ccc(CN2C(=O)N/C(=C/c3ccc(-c4ccc(C(=O)O)cc4)o3)C2=O)cc1 | 41.6 | 59.4* | 3.6 | 6.7 | 9.4 | 38.5* | 47.9* | -11.5 | 4.2
CC/C(=N\NC(=O)CNC(=O)/C=C/c1ccco1)c1ccccc1 | 9.9 | 94.4* | 0.0 | -0.1 | -7.2 | 1.5 | 14.5 | -6.0 | x
COc1ccc(/C(C)=N/NC(=O)CNC(=O)/C=C\c2ccco2)cc1 | 18.6 | 81.5* | -0.8 | -0.5 | 10.9 | -4.0 | 64.5* | -11.8 | -5.5
O=C(NC(c1ccc(Cl)cc1)c1ccsc1)C1CCN(CCOc2ccc(Cl)cc2)CC1 (centres undefined) | -3.7 | x | 1.0 | -0.1 | x | 2.2 | x | x | x
Cc1cccc(C(=O)N(C(=O)c2cccc(C)c2)N(C)C)c1 | -0.6 | -9.5 | 0.4 | -2.2 | -3.4 | 2.3 | x | x | x
COc1ccc(OC)c(/C=N/N(CCC#N)C2=NS(=O)(=O)c3ccccc32)c1 | -3.6 | 76.3* | -0.5 | -1.8 | -7.7 | 2.0 | -14.8 | -15.6 | x
Nc1c(C(=O)OCC2CCCO2)c2nc3ccccc3nc2n1-c1ccc2c(c1)OCCO2 (centres undefined) | x | 1.0 | x | x | 5.3 | x | x | x | x
COc1ccc(CC(N)c2csc(Nc3nncc4ccccc34)n2)cc1 (centres undefined) | -21.2 | x | 0.8 | 2.0 | x | -64.9 | x | x | x
CC(=O)c1ccccc1NS(=O)(=O)c1cccc2nsnc12 | 51.1* | 80.0* | 68.1* | 96.7* | -2.0 | -17.2 | 51.3* | -22.7 | -6.3
O=C(Nc1nc2ccsc2c(=O)s1)c1ccc(F)cc1Cl | 15.0 | 54.7* | 0.9 | 12.2 | -2.1 | 14.6 | 38.5* | -9.8 | -10.9
COC(=O)[C@@]12C[C@@H](CC(=O)N3CCCC3)C(=O)N(CCc3ccc(OC)c(OC)c3)C1=CCC(C)(C)C2 | x | x | 1.0 | x | x | 0.4 | x | x | x
CCOc1ccccc1OCCCC(=O)NNC(=O)c1ccc(F)cc1 | -0.7 | 58.7* | -0.3 | 1.7 | 0.3 | 0.1 | -12.3 | -17.0 | x
Cc1ccc(NC(=O)CC2C(=O)NCCN2C(=O)c2ccc(F)cc2)cc1 (centres undefined) | 0.8 | -4.2 | -0.8 | -1.7 | -5.9 | 1.5 | -3.4 | -11.4 | x
C[N+]1(C2CCC3CCCC2C3O)CCCCC1 (centres undefined) | 0.6 | 95.6* | -0.4 | -0.6 | 14.1 | -0.1 | 78.3* | -20.8 | -5.0
CC(C)(C)OC(=O)N1CCc2onc(-c3ccccc3[N+](=O)[O-])c2C1=O | x | x | -0.2 | x | x | -15.0 | x | x | x
COCCCNc1cc(C)nc2ccccc12 | 3.2 | -0.4 | 25.8 | -1.3 | -1.9 | -0.1 | x | x | x
O=C(Cc1ccccc1)Nc1cccc(-c2nc3ncccc3o2)c1 | -1.9 | 67.8* | 1.4 | -0.6 | 7.7 | -2.8 | 5.1 | -7.6 | x
Cc1c(C(=O)N/N=C/c2ccc(Cl)cc2)[nH]c2ccc(Cl)cc12 | 10.0 | -3.9 | 1.7 | 1.5 | 2.1 | -1.4 | x | x | x
O=C(CSc1nc2sccc2c(=O)[nH]1)N1CCN(c2ccccc2)CC1 | 17.0 | 109.1* | 5.2 | 0.2 | 4.5 | 3.4 | 59.1* | -11.4 | -11.7
SMILES | DNMT1 block | Scp-1 inhibitor | LMPTP inh | STEP inh | HKDC1 inhibitor | SUMO1-SIM PPI | Scp-1 conf | MG interference | Scp1 DSF
CSc1nnc(C)c(/C=C/Nc2ccc(F)cc2F)n1 | -16.9 | 55.0* | 0.1 | 1.5 | 5.1 | -10.6 | 65.7* | -7.9 | -18.7
Cc1nnc(N2C(=O)c3oc4ccccc4c(=O)c3C2c2ccco2)s1 (centres undefined) | 38.9 | 60.0* | 0.4 | 4.4 | -1.0 | 1.9 | 42.4* | -1.0 | 0.5
C=CCn1c(Cc2cccs2)nnc1SCC(=O)NCc1ccco1 | 9.0 | 53.0* | 5.9 | -0.9 | 2.5 | 3.9 | 47.2* | -22.7 | 1.6
COc1ccccc1-n1c(SCC(=O)N2CCCCC2)nc2cccnc21 | 1.4 | 95.4* | -1.3 | -3.2 | 1.6 | -3.9 | -21.2 | -14.8 | x
COc1cccc(N2CCN(S(=O)(=O)c3ccc(-c4cnc(C5CC5)o4)cc3)CC2)c1 | 37.8 | 3.4 | -0.2 | 0.1 | -2.6 | 6.6 | x | x | x
CC(C)N1CCCC(C)(C(=O)Nc2nc3ccccc3n2C)C1 (centres undefined) | 2.5 | x | -1.2 | 0.2 | x | 1.6 | x | x | x
CC(C)c1ccc(OCC(=O)N2CCc3ccccc3C2)cc1 | 3.2 | 0.3 | 2.9 | 1.9 | 4.7 | -1.2 | x | x | x
CCn1cc(CN2CCC(n3nccc3NC(=O)c3cccc(F)c3)CC2)cn1 | -1.2 | -7.1 | -0.9 | 0.2 | -4.7 | 3.3 | x | x | x
COc1ccc(CC(=O)Nc2ccc(S(=O)(=O)N3CCCC3)cc2)c(OC)c1 | -4.6 | -5.0 | 0.4 | 1.7 | 2.1 | 4.4 | x | x | x
CNC(=O)CC1C(=O)N(Cc2ccccc2)C(=S)N1NC(=O)c1cccc(F)c1 (centres undefined) | 1.9 | -4.4 | -2.8 | 1.8 | -4.5 | 3.3 | x | x | x
CC(C)C[C@@H]1Cc2[nH][nH]c(=O)c2[C@H](C)O1 | x | x | -1.3 | x | x | 6.9 | x | x | x
OC[C@@H]1CN(Cc2ccc(F)cc2)C[C@H](n2cnc3c(NCc4ccc(F)cc4)ncnc32)O1 | -1.3 | x | 0.2 | 0.1 | x | 2.8 | x | x | x

Screening results from PubChem BioAssay.
